Assay results from ChEMBL document CHEMBL5390271, “Targeting Glial Cells by Organic Anion-Transporting Polypeptide 1C1 (OATP1C1)-Utilizing l-Thyroxine-Derived Prodrugs” (J Med Chem, 2023).

Experiments:
[1] = Drug uptake in human U-87 MG cells expressing OATPIC1 at 100 uM incubated for 30 mins in presence of diclofenac by HPLC analysis; type: ADME, cell-based; settings: u-87mg atcc, 0.5 h
Procedure, shortened: (§1)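 U-87MG cells preincubated 10 min with diclofenac or flufenamic acid (100 μM), then co-incubated with the compound (100 μM) plus inhibitor in HBSS pH 7.4 for 30 min at 37 °C. Uptake quantified by HPLC, normalized to protein and expressed as % of control. One-way ANOVA with Dunnett's test; n = 3.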

[2] = Drug uptake in human U-87 MG cells expressing OATPIC1 at 100 uM incubated for 30 mins in presence of flufenamic acid by HPLC analysis; type: ADME, cell-based; settings: u-87mg atcc, 0.5 h; procedure, shortened: as §1
[3] = Chemical stability in Tris-HCI buffer at pH 7.4 at 100 uM and measured after 24 hrs by HPLC analysis; type: physicochemical; settings: pH 7.4, 24 h
Procedure, shortened: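 Prodrug (100 μM initial, from 10 mM DMSO stock; 2% DMSO) incubated at 37 °C in 50 mM Tris–HCl pH 7.4 for 24 h. Samples taken at intervals, quenched 1:1 with ACN, analysed by HPLC-UV (230–240 nm). Pseudo-first-order t1/2 taken from the slope of log remaining prodrug vs time.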

[4] = Drug uptake in mouse Astrocyte cells expressing OATPIC4/5/6 at 100 uM incubated for 30 mins in presence of naringin by liquid scintillation counter analysis; type: ADME, cell-based; settings: 0.5 h
Procedure, shortened: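 Astrocytes preincubated 10 min with naringin (100 μM), then incubated with substrate (100 μM) plus naringin in HBSS pH 7.4 for 30 min at 37 °C. Uptake normalized to protein and expressed relative to control; one-way ANOVA with Dunnett's test.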

[5] = Prodrug conversion in JAXC57BL/6 mouse brain assessed as total amount of prodrug and ketoprofen level at 25 micromol/kg,ip and measured after 30 mins by LC-MS/MS analysis; type: ADME, tissue-based; settings: in vivo, 0.5 h, dose 25 µmol/kg
Procedure, shortened: (§2)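 Male C57BL/6J mice, seven weeks old, given an ip bolus of 25 μmol/kg. Formulation 2.5 mM in saline with 30% Macrogol 15-hydroxystearate and 3% DMSO. Pentobarbital anaesthesia, then transcardial perfusion with ice-cold saline for 1 min. Whole brain (minus cerebellum and pons) taken at 30 min, homogenized in Tris pH 7.4, ACN-precipitated with labetalol internal standard, and quantified by LC–MS/MS in nmol/g.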

[6] = Prodrug conversion in human U-87 MG cells expressing OATPIC1 assessed as OATPIC1 mediated drug release at 100 uM incubated for 30 mins by HPLC analysis; type: ADME, cell-based; settings: u-87mg atcc, 0.5 h
Procedure, shortened: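 U-87MG cells incubated with prodrug at 100 μM for 30 min at 37 °C in HBSS. Released parent drug in cell lysate measured by HPLC and normalized to protein, alongside uptake of the parent drug itself; n = 3–6.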

[7] = Drug uptake in mouse Astrocyte cells expressing OATPIC4/5/6 assessed as Vmax at 200 uM incubated for 30 mins by Michaelis-Menten analysis; type: ADME, cell-based; settings: 0.5 h
Procedure, shortened: (§3)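 Primary astrocytes from neonatal (P0–2) C57BL/6JOlaHsd pups, microglia removed at day 7, seeded at 10^4 cells/well 3 days before assay. Substrate added at 5–400 μM in HBSS pH 7.4 for 30 min at 37 °C. [3H]-estrone-3-sulfate measured by liquid scintillation and prodrugs by HPLC; normalized to protein. Km/Vmax fitted by Michaelis–Menten.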

[8] = Drug uptake in human U-87 MG cells expressing OATPIC1 assessed as Vmax at 200 uM incubated for 30 mins by Michaelis-Menten analysis; type: ADME, cell-based; settings: u-87mg atcc, 0.5 h
Procedure, shortened: (§4)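 U-87MG cells seeded at 1 × 10^5/well and used 1 day later. After 10 min preincubation in HBSS pH 7.4 at 37 °C, compounds added at 5–400 μM for 30 min at 37 °C. Cells washed with ice-cold HBSS, lysed in 0.1 M NaOH, acidic-ACN precipitated, analysed by HPLC against a spiked lysate standard curve, and normalized to Bradford protein. Km/Vmax fitted by Michaelis–Menten; n = 3 biological replicates.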

[9] = Drug uptake in human U-87 MG cells expressing OATPIC1 at 100 uM incubated for 30 mins in presence of Na+ ions by HPLC analysis; type: ADME, cell-based; settings: u-87mg atcc, 0.5 h
Procedure, shortened: (§5)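 U-87MG cells incubated with T4 for 30 min at 37 °C in HBSS buffered with HEPES (pH 7.4, 8.5) or MES (pH 4.5–6.5). For Na+-free conditions, choline chloride replaced NaCl at pH 7.4. Lysates analysed by HPLC and normalized to protein; mean ± SD, n = 3 biological replicates.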

[10] = Drug uptake in human U-87 MG cells expressing OATPIC1 at pH 4.5 to 8.5 at 100 uM incubated for 30 mins by HPLC analysis; type: ADME, cell-based; settings: u-87mg atcc, pH 4.5, 0.5 h; procedure, shortened: as §5
[11] = Drug uptake in human U-87 MG cells expressing OATPIC1 at 5 to 400 uM incubated for 30 mins by HPLC analysis; type: ADME, cell-based; settings: u-87mg atcc, 0.5 h, dose 5-400 µM; procedure, shortened: as §4
[12] = Drug uptake in human U-87 MG cells expressing OATPIC1 at 100 uM incubated for 30 mins in absence of Na+ ions by HPLC analysis; type: ADME, cell-based; settings: u-87mg atcc, 0.5 h; procedure, shortened: as §5
[13] = Drug uptake in mouse Astrocyte cells expressing OATPIC4/5/6 at 5 to 400 uM incubated for 30 mins by liquid scintillation counter analysis; type: ADME, cell-based; settings: 0.5 h, dose 5-400 µM; procedure, shortened: as §3
[14] = Drug uptake in mouse Astrocyte cells expressing OATPIC4/5/6 at 100 uM incubated for 30 mins in absence of Na+ ions by liquid scintillation counter analysis; type: ADME, cell-based; settings: 0.5 h
Procedure, shortened: (§6)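 Mouse primary astrocytes incubated with [3H]-estrone-3-sulfate for 30 min at 37 °C in HBSS at pH 4.5–8.5 (MES or HEPES buffer). At pH 7.4, uptake was also run with choline chloride in place of Na+. Read by liquid scintillation counting and normalized to protein; n = 3 biological replicates.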

[15] = Drug uptake in mouse Astrocyte cells expressing OATPIC4/5/6 at 100 uM incubated for 30 mins in presence of Na+ ions by liquid scintillation counter analysis; type: ADME, cell-based; settings: 0.5 h; procedure, shortened: as §6
[16] = Drug uptake in mouse Astrocyte cells expressing OATPIC4/5/6 at pH 4.5 to 8.5 at 100 uM incubated for 30 mins by liquid scintillation counter analysis; type: ADME, cell-based; settings: pH 4.5, 0.5 h; procedure, shortened: as §6
[17] = Drug uptake in JAXC57BL/6 mouse brain at 25 micromol/kg,ip and measured after 30 mins by LC-MS/MS analysis; type: ADME, tissue-based; settings: in vivo, 0.5 h, dose 25 µmol/kg; procedure, shortened: as §2

Row | SMILES | Drug uptake [1] | Drug uptake [2] | Stability [3] | Drug uptake [4] | Drug metabolism [6] | further results
1 | CC(C(=O)Oc1c(I)cc(Oc2c(I)cc(C[C@H](N)C(=O)O)cc2I)cc1I)c1cccc(C(=O)c2ccccc2)c1 (stereo not given in full) | Not Active | Not Active | Stable | Not Active | Metabolite_Detected | Drug uptake [5]: 0.78 nmol/g; Vmax [7]: 5.5 nmol/min/mg
2 | CC(C(=O)Oc1c(I)cc(C[C@H](N)C(=O)O)cc1I)c1cccc(C(=O)c2ccccc2)c1 (stereo not given in full) | Active | Active | Stable | Not Active | Metabolite_Detected | Vmax [8]: 1.27 nmol/min/mg
3 | N[C@@H](Cc1cc(I)c(Oc2cc(I)c(O)c(I)c2)c(I)c1)C(=O)O [LEVOTHYROXINE] | Not Active | Not Active | – | – | – | Drug uptake [9]: Active; Drug uptake [10]: Active; Drug uptake [11]: Active; Drug uptake [12]: Active
4 | C[C@]12CC[C@@H]3c4ccc(OS(=O)(=O)O)cc4CC[C@H]3[C@@H]1CCC2=O [ESTRONE SULFURIC ACID] | – | – | – | Not Active | – | Drug uptake [13]: Active; Drug uptake [14]: Active; Drug uptake [15]: Active; Drug uptake [16]: Active
5 | CC(C(=O)Oc1c(I)cc(C[C@H](N)C(=O)O)cc1I)c1ccc(-c2ccccc2)c(F)c1 (stereo not given in full) | Not Active | Not Active | Stable | Not Active | Metabolite_Detected | –
6 | CC(C(=O)Oc1c(I)cc(Oc2c(I)cc(C[C@H](N)C(=O)O)cc2I)cc1I)c1ccc(-c2ccccc2)c(F)c1 (stereo not given in full) | Not Active | Not Active | Stable | Not Active | Metabolite_Detected | –
7 | N[C@@H](Cc1cc(I)c(Oc2cc(I)c(OC(=O)c3ccccc3O)c(I)c2)c(I)c1)C(=O)O | Active | Active | Stable | Not Active | Metabolite_Detected | –
8 | COc1ccc2cc([C@H](C)C(=O)Oc3c(I)cc(Oc4c(I)cc(C[C@H](N)C(=O)O)cc4I)cc3I)ccc2c1 | Not Active | Active | Stable | Active | Metabolite_Detected | –
9 | COc1ccc2cc([C@H](C)C(=O)Oc3c(I)cc(C[C@H](N)C(=O)O)cc3I)ccc2c1 | Active | Active | Stable | Active | Metabolite_Detected | –
10 | CC(C(=O)O)c1cccc(C(=O)c2ccccc2)c1 (racemic) [KETOPROFEN] | – | – | – | – | – | Drug uptake [17]: 0.22 nmol/g
11 | N[C@@H](Cc1cc(I)c(OC(=O)c2ccccc2O)c(I)c1)C(=O)O | Active | Active | Stable | Not Active | Metabolite_Detected | –
